In ChEMBL document CHEMBL2093137, “WHO-TDR NTD Screening”:
≈ marks a conversion by molar mass, not a printed value.

Key:
[1] = test system: Trypanosoma brucei brucei; test: WHO-TDR: Human African Trypanosomiasis (HAT); format: functional, organism-based; settings: Squib-427
In short: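 Bloodstream forms of the Trypanosoma brucei Squib 427 strain were tested in a whole-organism screen with a diverse library from Life Chemicals of 10,000 compounds. Before screening, the library was filtered for drug-likeness and for reactive groups. The assay used previously published standard procedures and included reference drugs as positive controls. Potency against the parasite is expressed as IC50.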

Onchocerca lienalis = test: WHO-TDR: Onchocerciasis; format: functional; set-up: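 at 12.5 µM on microfilariae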
In short: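 Percent inhibition and IC50 describe activity against microfilariae of Onchocerca ochengi or Onchocerca lienalis, used as animal-pathogen substitutes for the human parasite. The compounds tested made up a 10,000-member diverse library from Life Chemicals.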

Schistosoma mansoni = test: WHO-TDR: Schistosomiasis; format: functional; set-up: concentration or dose not given beside the values
In short: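 Percent inhibition and IC50 describe activity against whole Schistosoma mansoni worms of the Puerto Rican strain, tested as larvae and/or adults. The compounds screened were a diverse set of 10,000 from Life Chemicals, filtered for drug-likeness and reactive groups. Testing followed previously published standard procedures, with a reference drug as positive control.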

Brugia malayi = test: WHO-TDR: Lymphatic Filariasis; format: functional; set-up: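 tested at 10 µM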
In short: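 The screening set was a 10,000-compound diverse library from Life Chemicals, filtered for drug-likeness and for reactive groups. It was run against Brugia malayi microfilariae as whole organisms, using previously published standard procedures. Reference drugs acted as positive controls, and activity is reported both as percent inhibition and as IC50.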

[2] = WHO-TDR: Cytotoxicity; format: toxicity, cell-based; settings: human, MRC5 cells
Plasmodium falciparum K1 = test: WHO-TDR: Malaria; format: functional, organism-based, Homo sapiens; settings: Erythrocyte
In short: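 Following previously published standard procedures, with a reference drug serving as positive control, compounds were tested on the Plasmodium falciparum K1 strain inside human red blood cells. The 10,000-compound diverse set came from Life Chemicals after filtering for drug-likeness and reactive groups. Potency against the parasite appears as IC50.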

Leishmania infantum = test: WHO-TDR: Leishmaniasis; format: functional, organism-based, Mus musculus; settings: Macrophage
In short: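 Following previously published standard procedures, a whole-organism screen was run on Leishmania infantum MHOM/MA(BE)/67 amastigotes within murine peritoneal macrophages, with a reference drug as positive control. The 10,000 compounds tested formed a diverse Life Chemicals library filtered for drug-likeness and reactive groups. Potency against the parasite is reported as IC50.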

Trypanosoma cruzi = test: WHO-TDR: Chagas disease; format: functional, organism-based, Homo sapiens; settings: MRC5
In short: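 Intracellular amastigotes of the Trypanosoma cruzi Tulahuen CL2 beta-galactosidase strain, grown in MRC-5SV2 human lung fibroblast host cells, were tested in a whole-organism screen. The compounds came from a 10,000-member diverse Life Chemicals library that had been filtered for drug-likeness and reactive groups. Previously published standard procedures were followed, with a reference drug as positive control, and potency is reported as IC50.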

IC50 [1] [µg/mL]	IC50 (Plasmodium falciparum K1) [µg/mL]	IC50 (Leishmania infantum) [µg/mL]	Compound	% Inhibition (Onchocerca lienalis) [%]	% Inhibition (Schistosoma mansoni) [%]	% Inhibition (Brugia malayi) [%]	IC50 [2] [µg/mL]	IC50 (Trypanosoma cruzi) [µg/mL]
> 10.5	> 10.5	0.341 (≈ 0.971 µM)	COC(=O)c1ccccc1N(C)C(=O)c1cc2cccnc2n(C)c1=O	0	0	0	> 10.5	> 10.5
0.376 (≈ 1.01 µM)	> 11.1	3.6 (≈ 9.71 µM)	Cc1nn(-c2ccccc2)c2ncc(C(=O)NCC3CCCO3)c(Cl)c12 (stereo not given)	66.7	0	0	3.52 (≈ 9.49 µM)	0.392 (≈ 1.06 µM)
0.292 (≈ 0.759 µM)	8.26 (≈ 21.5 µM)	3.74 (≈ 9.71 µM)	Cc1nn(-c2ccc(F)cc2)c2ncc(C(=O)NCc3ccco3)c(Cl)c12	0	25	0	1.31 (≈ 3.41 µM)	0.398 (≈ 1.03 µM)
10.1 (≈ 20.6 µM)	> 14.7	> 14.7	Cc1ccc(-c2nnc(NC(=O)c3ccc(S(=O)(=O)N4CCc5ccccc5C4)cc3)o2)cc1C	0	0	0	8.86 (≈ 18.1 µM)	0.538 (≈ 1.1 µM)
2.96 (≈ 6.25 µM)	> 14.2	> 14.2	CN(Cc1ccco1)S(=O)(=O)c1ccc(C(=O)Nc2nnc(-c3ccccc3Cl)o2)cc1	0	0	0	0.807 (≈ 1.71 µM)	0.465 (≈ 0.983 µM)
4.55 (≈ 9.71 µM)	10.2 (≈ 21.8 µM)	9.57 (≈ 20.4 µM)	COc1ccccc1-c1nnc(NC(=O)c2ccc(S(=O)(=O)N(C)Cc3ccco3)cc2)o1	0	0	0	5.89 (≈ 12.6 µM)	0.511 (≈ 1.09 µM)
4.22 (≈ 9.49 µM)	6.65 (≈ 15 µM)	> 13.3	CN(Cc1ccco1)S(=O)(=O)c1ccc(C(=O)Nc2nnc(-c3cccs3)o2)cc1	0	0	0	2.5 (≈ 5.62 µM)	0.456 (≈ 1.03 µM)
0.415 (≈ 0.982 µM)	> 12.7	> 12.7	Cc1ccc(S(=O)(=O)N2CCCc3cc(NC(=O)Oc4ccccc4)ccc32)cc1	0	0	0	1.76 (≈ 4.17 µM)	> 12.7
> 12	> 12	0.387 (≈ 0.971 µM)	CS(=O)(=O)N1CCCc2cc(NC(=O)c3cc4ccccc4oc3=O)ccc21	0	0	0	> 12	> 12
> 9.66	0.368 (≈ 1.14 µM)	> 9.66	CCN(CC)CCSc1ccc(-c2ccc(Cl)cc2)nn1	0	0	0	> 9.66	> 9.66
0.442 (≈ 1.35 µM)	> 10.9	> 10.9	Fc1ccc(Nc2nc(N3CCCC3)nc(N3CCCC3)n2)cc1	9.215	0	0	> 10.9	3.85 (≈ 11.7 µM)
0.363 (≈ 0.972 µM)	> 11.2	> 11.2	O=C(CCCSc1ccc(F)cc1)Nc1nc(-c2ccccn2)cs1	39.33	0	0	3.76 (≈ 10.1 µM)	0.335 (≈ 0.897 µM)
> 14.6	> 14.6	> 14.6	CN(C)CCN(C(=O)CCCS(=O)(=O)c1ccccc1)c1nc2ccc(F)cc2s1	12.34	0	33.33	> 14.6	0.759 (≈ 1.69 µM)
4.2 (≈ 9.71 µM)	9.42 (≈ 21.8 µM)	> 13	Cc1ccc(C)c(-c2csc(NC(=O)CCCS(=O)(=O)c3ccc(F)cc3)n2)c1	12.34	0	0	0.999 (≈ 2.31 µM)	0.588 (≈ 1.36 µM)
4.36 (≈ 9.71 µM)	6 (≈ 13.4 µM)	> 13.5	O=C(CCCS(=O)(=O)c1ccc(F)cc1)Nc1nc2c(s1)CSc1ccccc1-2	66.33	100	0	> 13.5	5.29 (≈ 11.8 µM)
0.347 (≈ 0.971 µM)	> 10.7	> 10.7	COc1ccc(SCC(=O)Nc2nc(-c3ccccn3)cs2)cc1	86.55	0	0	> 10.7	0.356 (≈ 0.996 µM)
3.52 (≈ 8.79 µM)	3.55 (≈ 8.87 µM)	> 12	COc1ccc(OC)c(-c2csc(NC(=O)Cc3ccc(SC)cc3)n2)c1	11.35	0	0	> 12	0.663 (≈ 1.66 µM)
3.73 (≈ 9.71 µM)	0.271 (≈ 0.705 µM)	3.73 (≈ 9.71 µM)	COc1ccc(-c2nc(NC(=O)Cc3ccc(SC)cc3)sc2C)cc1	45.5	0	0	1.29 (≈ 3.37 µM)	1.95 (≈ 5.07 µM)
> 12.4	> 12.4	4.01 (≈ 9.71 µM)	CS(=O)(=O)c1ccc(CC(=O)Nc2nc(-c3ccc(Cl)s3)cs2)cc1	11.35	0	0	1.53 (≈ 3.7 µM)	0.575 (≈ 1.39 µM)
4.29 (≈ 10.2 µM)	7.42 (≈ 17.6 µM)	4.08 (≈ 9.71 µM)	CS(=O)(=O)c1ccc(CC(=O)Nc2nc3c(s2)-c2cccc4cccc-3c24)cc1	11.35	0	0	0.688 (≈ 1.64 µM)	0.317 (≈ 0.754 µM)
0.462 (≈ 1.03 µM)	11.2 (≈ 25.1 µM)	4.34 (≈ 9.71 µM)	C=CCn1/c(=N\C(=O)Cc2ccc(S(C)(=O)=O)cc2)sc2c(OC)ccc(OC)c21	13.3	0	0	13.2 (≈ 29.6 µM)	4.07 (≈ 9.11 µM)
4.01 (≈ 9.71 µM)	12.4 (≈ 30 µM)	> 12.4	CCS(=O)(=O)c1ccc(CC(=O)Nc2nc3c(s2)CCc2ccccc2-3)cc1	0	0	0	0.908 (≈ 2.2 µM)	0.436 (≈ 1.06 µM)
0.341 (≈ 0.959 µM)	0.138 (≈ 0.388 µM)	> 10.7	CC(C)Sc1ccc(C(=O)Nc2nc(-c3ccccn3)cs2)cc1	86.7	0	0	3.11 (≈ 8.75 µM)	0.368 (≈ 1.04 µM)
> 12.6	> 12.6	0.407 (≈ 0.97 µM)	CC(C)S(=O)(=O)c1ccc(C(=O)Nc2ccccc2-c2nc3ccccc3[nH]2)cc1	13.3	0	0	> 12.6	> 12.6
11.7 (≈ 24.8 µM)	> 14.1	4.57 (≈ 9.71 µM)	CCN(C1CCCCC1)S(=O)(=O)c1ccc(C(=O)Nc2nc(-c3ccccn3)cs2)cc1	80	0	0	5.19 (≈ 11 µM)	0.459 (≈ 0.975 µM)
4.32 (≈ 9.71 µM)	> 13.3	4.32 (≈ 9.71 µM)	CCN(C1CCCCC1)S(=O)(=O)c1ccc(C(=O)Nc2nnc(-c3ccco3)o2)cc1	20	0	0	6.19 (≈ 13.9 µM)	0.442 (≈ 0.994 µM)
0.966 (≈ 2.04 µM)	> 14.2	4.59 (≈ 9.71 µM)	CCN(C1CCCCC1)S(=O)(=O)c1ccc(C(=O)Nc2nnc(-c3ccc(F)cc3)o2)cc1	46.7	0	0	0.577 (≈ 1.22 µM)	0.459 (≈ 0.971 µM)
0.528 (≈ 1.16 µM)	> 13.6	> 13.6	CCN(C1CCCCC1)S(=O)(=O)c1ccc(C(=O)Nc2nnc(-c3ccccc3)o2)cc1	53.3	0	0	1.61 (≈ 3.54 µM)	0.431 (≈ 0.948 µM)
4.15 (≈ 9.49 µM)	9.05 (≈ 20.7 µM)	> 13.1	O=C(CCCSc1ccccc1)N(Cc1ccncc1)c1nc2c(F)cccc2s1	0	0	0	> 13.1	0.816 (≈ 1.86 µM)
> 12.8	> 12.8	> 12.8	COc1ccc(-c2ccc(OCCNS(=O)(=O)c3ccc(Cl)s3)nn2)cc1	33.3	0	0	5.41 (≈ 12.7 µM)	0.788 (≈ 1.85 µM)
